Reference: ChEMBL document CHEMBL1153089, “Synthesis, antibacterial activities and molecular docking studies of peptide and Schiff bases as targeted antibiotics” (Bioorg Med Chem, 2009)
Values after ≈ are worked out from the molar mass of the structure shown.

Columns and labels:
[1] = molecular target: T1, 3-oxoacyl-[acyl-carrier-protein] synthase 3 (Escherichia coli, UniProt C3TDZ2); assay: Inhibition of Escherichia coli Beta-ketoacyl-ACP synthase III expressed in Escherichia coli BL21 (DE3) by liquid scintillation counting
T1 sequence (C3TDZ2 whole entry): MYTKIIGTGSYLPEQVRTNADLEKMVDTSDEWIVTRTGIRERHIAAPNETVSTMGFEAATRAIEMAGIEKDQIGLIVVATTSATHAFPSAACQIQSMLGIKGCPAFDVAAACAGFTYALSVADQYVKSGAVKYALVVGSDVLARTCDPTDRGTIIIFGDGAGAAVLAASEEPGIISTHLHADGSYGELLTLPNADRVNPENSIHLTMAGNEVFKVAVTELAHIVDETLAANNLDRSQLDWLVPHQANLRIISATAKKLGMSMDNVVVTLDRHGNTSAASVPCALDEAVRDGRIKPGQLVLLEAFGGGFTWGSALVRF
Procedure, shortened: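 His-tagged E. coli KAS III from pET30 in BL21(DE3), purified on Ni-NTA and stored in 20 mM Tris pH 7.6, 100 mM NaCl, 1 mM DTT, 20% glycerol. The radiometric assay precipitated product with ice-cold 10% TCA and redissolved it in 0.5 M NaOH. ³H incorporation was counted by liquid scintillation. Inhibitors were added from DMSO stock, with final DMSO ≤2%. IC50 was determined.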

Escherichia coli = assay: Antimicrobial activity against Escherichia coli ATCC 35218 after 24 hrs by MTT assay; format: functional; conditions: ATCC 35218, 24 h
Procedure, shortened: (§1)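 MIC by broth microdilution in Mueller–Hinton medium. Compounds were serially diluted in DMSO in the medium. Inoculum was about 10⁵ cfu/mL. Plates were incubated at 37 °C for 24 h. MIC was read visually with MTT colorimetric staining.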

Pseudomonas aeruginosa = assay: Antimicrobial activity against Pseudomonas aeruginosa ATCC 13525 after 24 hrs by MTT assay; format: functional; conditions: ATCC 13525, 24 h; procedure, shortened: as §1
Bacillus subtilis = assay: Antimicrobial activity against Bacillus subtilis ATCC 6633 after 24 hrs by MTT assay; format: functional; conditions: ATCC 6633, 24 h; procedure, shortened: as §1
Staphylococcus aureus = assay: Antimicrobial activity against Staphylococcus aureus ATCC 6538 after 24 hrs by MTT assay; format: functional; conditions: ATCC 6538, 24 h; procedure, shortened: as §1

IC50 [1] [µM] | MIC (Escherichia coli) [µg/mL] | MIC (Pseudomonas aeruginosa) [µg/mL] | MIC (Bacillus subtilis) [µg/mL] | MIC (Staphylococcus aureus) [µg/mL] | Structure (SMILES)
16 |  |  |  |  | O=C(NCCCC/N=C/c1cc(Br)ccc1O)c1ccccc1O
112 |  |  |  |  | O=C(NCCCCCC/N=C/c1cc(F)ccc1O)c1ccccc1O
17.1 |  |  |  |  | O=C(NCC/N=C/c1cc(Br)ccc1O)c1ccccc1O
19.2 |  |  |  |  | O=C(NCCCC/N=C/c1cc(F)ccc1O)c1ccccc1O
29.9 |  |  |  |  | O=C(NCCCCCC/N=C/c1cc(Br)ccc1O)c1ccccc1O
5.56 | 3.13 (≈ 9.89 µM) | 1.56 (≈ 4.93 µM) | 25 (≈ 79 µM) | 1.56 (≈ 4.93 µM) | O=C(NCCC/N=C/c1cc(F)ccc1O)c1ccccc1O
56.9 |  |  |  |  | O=C(NCCCCCC/N=C/c1cc(I)ccc1O)c1ccccc1O
3.54 | 3.13 (≈ 7.38 µM) | 6.25 (≈ 14.7 µM) | 25 (≈ 58.9 µM) | > 50 | O=C(NCCC/N=C/c1cc(I)ccc1O)c1ccccc1O
34.2 |  |  |  |  | O=C(NCC/N=C/c1cc(F)ccc1O)c1ccccc1O
43.4 |  |  |  |  | O=C(NCCCC/N=C/c1ccccc1O)c1ccccc1O
0.875 | 0.39 (≈ 1.03 µM) | 3.13 (≈ 8.3 µM) | 1.56 (≈ 4.14 µM) | 3.13 (≈ 8.3 µM) | O=C(NCCC/N=C/c1cc(Br)ccc1O)c1ccccc1O
6.61 |  |  |  |  | O=C(NCCCC/N=C/c1cc(Br)cc(Br)c1O)c1ccccc1O
6.69 | > 50 | 12.5 (≈ 36 µM) | 25 (≈ 72.1 µM) | 25 (≈ 72.1 µM) | O=C(NCCCC/N=C/c1cc(Cl)ccc1O)c1ccccc1O
26.7 |  |  |  |  | O=C(NCCCCCC/N=C/c1cc(Cl)ccc1O)c1ccccc1O
4.93 | 25 (≈ 75.1 µM) | > 50 | > 50 | > 50 | O=C(NCCC/N=C/c1cc(Cl)ccc1O)c1ccccc1O
1.48 | 6.25 (≈ 14.3 µM) | 3.13 (≈ 7.14 µM) | 1.56 (≈ 3.56 µM) | > 50 | O=C(NCCCC/N=C/c1cc(I)ccc1O)c1ccccc1O

The remaining lines, values behind:

Structure (SMILES) | IC50 [1] [µM] | MIC (Escherichia coli) [µg/mL] | MIC (Pseudomonas aeruginosa) [µg/mL] | MIC (Bacillus subtilis) [µg/mL] | MIC (Staphylococcus aureus) [µg/mL]
Oc1ccccc1/C=N/CCCCCC/N=C/c1ccccc1O | 44.6 |  |  |  | 
O=C(NCCCCCCNC(=O)c1ccccc1O)c1ccccc1O | > 140 |  |  |  | 
O=C(NCCCNC(=O)c1ccccc1O)c1ccccc1O | 41.8 |  |  |  | 
O=C(NCC/N=C/c1cc(I)ccc1O)c1ccccc1O | 2.75 | 25 (≈ 60.9 µM) | > 50 | > 50 | 25 (≈ 60.9 µM)
O=C(NCC/N=C/c1cc(Cl)cc(Cl)c1O)c1ccccc1O | 7.08 | 1.56 (≈ 4.42 µM) | > 50 | 3.13 (≈ 8.86 µM) | > 50
Oc1ccccc1/C=N/CCC/N=C/c1ccccc1O | 43.4 |  |  |  | 
O=C(NCC/N=C/c1cc(Cl)ccc1O)c1ccccc1O | 8.69 |  |  |  | 
O=C(NCCCCNC(=O)c1ccccc1O)c1ccccc1O | 38.3 |  |  |  | 
Oc1ccccc1/C=N/CCCC/N=C/c1ccccc1O | 44 |  |  |  | 
O=C(NCCCCCC/N=C/c1cc(Cl)cc(Cl)c1O)c1ccccc1O | > 122 |  |  |  | 
O=C(NCC/N=C/c1cc(Br)cc(Br)c1O)c1ccccc1O | 1.22 | 6.25 (≈ 14.1 µM) | 12.5 (≈ 28.3 µM) | 1.56 (≈ 3.53 µM) | 12.5 (≈ 28.3 µM)
O=C(NCC/N=C/c1cc(I)cc(I)c1O)c1ccccc1O | 23.7 |  |  |  | 
O=C(NCCC/N=C/c1c(O)ccc2ccccc12)c1ccccc1O | 8.61 | > 50 | 12.5 (≈ 35.9 µM) | 25 (≈ 71.8 µM) | 25 (≈ 71.8 µM)
Oc1ccccc1/C=N/CC/N=C/c1ccccc1O | > 186 |  |  |  | 
O=C(NCCC/N=C/c1ccccc1O)c1ccccc1O | 41.9 |  |  |  | 
O=C(NCCCCCC/N=C/c1ccccc1O)c1ccccc1O | 65.1 |  |  |  | 
O=C(NCCCCCC/N=C/c1cc(Br)cc(Br)c1O)c1ccccc1O | 12.5 |  |  |  | 
O=C(NCCCCCC/N=C/c1cc(I)cc(I)c1O)c1ccccc1O | 25.8 |  |  |  | 
O=C(NCCCCCC/N=C/c1c(O)ccc2ccccc12)c1ccccc1O | > 128 |  |  |  | 
O=C(NCCC/N=C/c1cc(Cl)cc(Cl)c1O)c1ccccc1O | 7.49 |  |  |  | 
O=C(NCCC/N=C/c1cc(Br)cc(Br)c1O)c1ccccc1O | 13.8 |  |  |  | 
O=C(NCC/N=C/c1ccccc1O)c1ccccc1O | 25.5 |  |  |  | 
O=C(NCC/N=C/c1c(O)ccc2ccccc12)c1ccccc1O | 29.2 |  |  |  | 
O=C(NCCNC(=O)c1ccccc1O)c1ccccc1O | 55 |  |  |  | 
O=C(NCCC/N=C/c1cc(I)cc(I)c1O)c1ccccc1O | 23.5 |  |  |  | 
O=C(NCCCC/N=C/c1cc(Cl)cc(Cl)c1O)c1ccccc1O | 7.74 |  |  |  | 
O=C(NCCCC/N=C/c1cc(I)cc(I)c1O)c1ccccc1O | 11.1 |  |  |  | 
O=C(NCCCC/N=C/c1c(O)ccc2ccccc12)c1ccccc1O | 8.55 |  |  |  | 
